The text below walks through data of ChEMBL document CHEMBL4627246, “Pyroglutamide-Based P2X7 Receptor Antagonists Targeting Inflammatory Bowel Disease” (J Med Chem, 2020).

pIC50, pKi: −log10 of the molar value. Activity calls are given as the source filed them. No cut-off for these calls is given here.

Data set [1] has as its target T1, P2X purinoceptor 7 (Homo sapiens) (UniProt Q99572).
T1 sequence (whole entry): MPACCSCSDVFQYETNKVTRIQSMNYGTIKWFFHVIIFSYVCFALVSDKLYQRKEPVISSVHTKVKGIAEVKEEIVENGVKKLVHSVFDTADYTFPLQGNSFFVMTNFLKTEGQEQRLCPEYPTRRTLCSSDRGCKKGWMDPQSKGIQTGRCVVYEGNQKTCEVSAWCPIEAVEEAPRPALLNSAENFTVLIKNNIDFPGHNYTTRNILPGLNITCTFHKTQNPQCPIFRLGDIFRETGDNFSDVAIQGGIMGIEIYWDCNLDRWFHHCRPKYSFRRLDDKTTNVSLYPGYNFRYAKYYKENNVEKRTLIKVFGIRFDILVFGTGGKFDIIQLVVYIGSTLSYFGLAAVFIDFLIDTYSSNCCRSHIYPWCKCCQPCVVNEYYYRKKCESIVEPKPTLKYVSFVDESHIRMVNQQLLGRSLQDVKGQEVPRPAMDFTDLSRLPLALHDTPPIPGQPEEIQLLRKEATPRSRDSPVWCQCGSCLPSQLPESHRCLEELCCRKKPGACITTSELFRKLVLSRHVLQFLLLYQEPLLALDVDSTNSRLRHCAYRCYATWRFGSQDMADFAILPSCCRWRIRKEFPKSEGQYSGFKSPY
Put plainly: Antagonist activity at P2X7R in human THP1 cells assessed as inhibition of LPS and BzATP-induced ROS production at 10^-5 mol/L pretreated with compound followed by LPS/BzATP addition and measured up to 5 hrs by kinetic chemiluminescence based fluorometric analysis. The format is cell-based. The conditions noted are these: THP-1. A digest of the protocol: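 PMA-differentiated THP-1 macrophages (10^5 cells) in RPMI 1640 + 10% FBS pretreated with antagonist at 10^-5 mol/L, then LPS 10 μmol/L plus BzATP 70 μmol/L at 37 °C, 5% CO2; horseradish peroxidase (50 μg/mL) and luminol (50 μM) mixture added, chemiluminescence read on a fluorometer; cell-free H2O2 serves as positive control.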

For data set [2], the target named is T1, P2X purinoceptor 7 (Homo sapiens). Put plainly: Antagonist activity at P2X7 receptor in human THP-1 cells assessed as inhibition of LPS and BzATP-induced IL-1beta production at 10^-6 mol/L pretreated with compound followed by LPS/BzATP addition and measured after 2 to 6 hrs by ELISA. The note with it: TDE = time-dependent effect. It counts as cell-based. A digest of the protocol: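 PMA (100nM)-differentiated THP-1 macrophages (RPMI 1640, 10% FCS), 10^6 cells, pretreated with antagonist at […], then challenged with LPS 10 μmol/L and BzATP 70 μmol/L at 37 °C, 5% CO2; IL1β measured by ELISA, including the 6 h point; mean ± SD, P<0.05 significant.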
On the technique in general: ELISA stands for enzyme-linked immunosorbent assay.

The target is the same in data set [3]. Put plainly: Antagonist activity at P2X7 receptor in human THP-1 cells assessed as inhibition of LPS and BzATP-induced IL-1beta production at 10^-5 mol/L pretreated with compound followed by LPS/BzATP addition and measured after 2 to 6 hrs by ELISA. It counts as cell-based. A digest of the protocol:
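THP-1 monocytes grown in RPMI 1640 + 10% FCS, differentiated to macrophages with PMA (100nM); 10^6 cells pretreated with antagonist at 10^-5 mol/L, then exposed to LPS 10 μmol/L plus BzATP 70 μmol/L at 37 °C, 5% CO2; IL1β quantified by ELISA in samples at 2, 4 and 6 h; mean ± SD, significance P<0.05.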

In data set [4] the target is T2, P2X purinoceptor 7 (Homo sapiens, UniProt Q99572).
T2 sequence (Q99572 whole entry): T1 sequence (whole entry)
Put plainly: Displacement of [3H]-A804598 from human P2X7 expressed in human HEK293 cell membrane incubated for 1 hr by microplate scintillation counting method. The format is cell membranes.

The target of data set [5] is T1, P2X purinoceptor 7 (Homo sapiens). Description: Inhibition of human P2X7 expressed in human HEK293 cells assessed as reduction in BzATP-stimulated TO-PRO-3 incorporation at 10 uM preincubated with compound and TO-PRO-3 for 15 mins prior to BzATP addition and measured after 1 hr by Fluo-3AM dye based flow cytometry relative to control. The format is cell-based. A digest of the protocol: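 HEK-293 cells overexpressing human P2RX7 loaded with Fluo-3 AM, then incubated with TO-PRO-3 (large pore uptake) and propidium iodide (viability) plus compound (10⁻⁵ M single point) for 15 min before BzATP 100 µM. After 1 h, flow cytometry; percentage of Fluo-3/TO-PRO-3 double-positive cells calculated. Mean of n ≥ 2 with positive control.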
(In general: A flow cytometer gives signals particle by particle.)

Data set [6] relates to HEK293. Put plainly: Cytotoxicity against human HEK293 cells assessed as reduction in cell viability at 10^-5 mol/L incubated for 72 hrs. The note with it: hek293, 72 h, 10 µM. The format is cell-based. A digest of the protocol: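 Wild-type and P2RX7-transfected HEK293 cells exposed to compound for 72 hours; viability compared against untreated control.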
The target of data set [7] is T3, P2X purinoceptor 1 (Homo sapiens) (UniProt P51575).
T3 sequence (whole entry): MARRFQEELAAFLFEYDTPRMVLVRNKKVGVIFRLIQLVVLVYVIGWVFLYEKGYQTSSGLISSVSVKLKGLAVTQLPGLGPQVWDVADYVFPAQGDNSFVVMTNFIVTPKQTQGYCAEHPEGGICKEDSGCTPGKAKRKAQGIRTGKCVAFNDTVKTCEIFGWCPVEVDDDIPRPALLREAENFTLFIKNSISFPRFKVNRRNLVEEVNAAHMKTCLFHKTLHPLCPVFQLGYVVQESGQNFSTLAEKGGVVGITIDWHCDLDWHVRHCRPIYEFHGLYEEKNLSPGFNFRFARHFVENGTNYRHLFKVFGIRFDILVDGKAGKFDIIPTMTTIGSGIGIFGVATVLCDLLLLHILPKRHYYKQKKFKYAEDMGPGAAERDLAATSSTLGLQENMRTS
Put plainly: Antagonist activity at P2X1 receptor in human platelet assessed as inhibition of thrombin-induced platelet aggregation at 10 '-5 to 10^-6 mol/L pretreated with compound and LPS/BzATP for 10 mins followed by thrombin addition and measured for 8 mins by aggregometry analysis. It counts as cell-based.

Data set [8] is described as follows: Solubility of compound in saline at 1mg/ml. The note with it: buffer. It counts as physicochemical.
Data set [9] in a line: Metabolic stability in human liver microsomes assessed as intrinsic clearance at 0.2 mg/ml incubated for 60 mins by UPLC/MS-MS analysis. The note with it: read-out: CLH. It counts as ADME, Microsome. Background: Liver microsomes are vesicles of endoplasmic reticulum, rich in cytochrome P450 enzymes.
A short description of data set [10]: Metabolic stability in human liver microsomes assessed as half life at 0.2 mg/ml incubated for 60 mins by UPLC/MS-MS analysis. It counts as ADME, Microsome.
Data set [11] can be described thus: Drug metabolism in mouse measured after 40 mins. It counts as ADME. The note with it: read-out: Drug metabolism.
Data set [12] can be described thus: Metabolic stability in human hepatocytes. The format is ADME, cell-based, Hepatocyte.
The target in data set [13] is T1, P2X purinoceptor 7 (Homo sapiens). Description: Antagonist activity at P2X7R in human THP1 cells assessed as inhibition of LPS and BzATP-induced ROS production at 10^-6mol/L pretreated with compound followed by LPS/BzATP addition and measured after 4 hrs by kinetic chemiluminescence based fluorometric analysis. It counts as cell-based. The note with it: THP-1. A digest of the protocol:
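Differentiated THP-1 macrophages (10^5 cells, RPMI 1640 + 10% FBS) pretreated with antagonist at 10^-6 mol/L before LPS (10 μmol/L) and BzATP (70 μmol/L), 37 °C, 5% CO2; ROS detected as luminol (50 μM)/horseradish peroxidase (50 μg/mL) chemiluminescence on a fluorometer; H2O2 without cells as positive control.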

On to `O=C(NCc1ccc(Cl)cc1Cl)[C@@H]1COC(=O)N1c1cccs1`, for which the inhibition entry in [1] and in data set [3] was “Active” throughout. Moreover, the inhibition (usually the percentage by which the read-out fell short of the control) is “Tde” in data set [2] and 80% in [5]. In data set [4], the pIC50 (commonly the IC50 on a negative log10 scale, so that one unit is a factor of ten) was 4.82. Besides, the pKi (as a rule, the negative decadic logarithm of the Ki, by convention in mol/L) in [4] is 5.51. Besides, in data set [6], the Activity entry is “Non-Toxic”. Moreover, in data set [7], the result was inactive. Moreover, in data set [8], the solubility result is listed as “Insoluble”. In [9], the microsomal CLint was found to be 663 µL/min/mg. The half-life (as a rule, how long it takes for the measured level to halve) in [10] was 1.4 min. The metabolised at 40 min in [11] was 100%.

For `CN1C(=O)CC[C@H]1C(=O)NCc1cccc(C(F)(F)F)c1Cl` [GSK1482160], the inhibition entry in [1] and in data set [3] was “Active” each time. For the same molecule, the results for the inhibition entry in data set [2] and in [5] were “Tde” and 98%, respectively. In [4], the pIC50 is 6.48. The pKi in data set [4] is 7.17. The solubility result in data set [8] was “Insoluble”. Moreover, the microsomal CLint in [9] was determined as 2.8 µL/min/mg. For the same molecule, the half-life in data set [10] is 800 min. The metabolised at 40 min in data set [11] came out at 4.4%. For the same molecule, the Stability result in data set [12] was “Stable”.

Turning to `O=C(NCc1ccc(Cl)cc1Cl)[C@@H]1CCC(=O)N1c1ccsc1`, the inhibition result in data set [1], in data set [3] and in data set [13] was “Active” each time. Besides, the values for the inhibition result in data set [2] and in data set [5] were “Tde” and 78%, respectively. In data set [4], this molecule gave a pIC50 of 5.90. The pKi in data set [4] is 6.59. Also, the Activity entry in [6] is reported as “Non-Toxic”. Besides, in data set [7], the result was inactive. Also, the solubility entry in data set [8] is “Insoluble”. In data set [9], the microsomal CLint worked out at 762 µL/min/mg. Moreover, the half-life in data set [10] was found to be 2.5 min. In addition, the metabolised at 40 min in data set [11] is 99.9%. Besides, the Stability result in [12] is “Unstable”.

`O=C(NCc1ccc(Cl)cc1Cl)[C@@H]1CCC(=O)N1c1nccs1`: the inhibition entry in data set [1] and in data set [3] was “Active” in each case. The figures for the inhibition entry in data set [2] and in [5] were “Tde” and 83%, respectively. This molecule showed a pIC50 in data set [4] of 5.62. The same molecule gave a pKi in [4] of 6.31. In addition, the Activity entry in data set [6] is “Non-Toxic”. The result in data set [7] was inactive. Also, the solubility entry in data set [8] is “Insoluble”. In addition, in data set [9], the microsomal CLint worked out at 253 µL/min/mg. Further, in data set [10], the half-life stood at 7.5 min. The metabolised at 40 min in [11] worked out at 93%. Besides, the Stability entry in [12] is “Unstable”.

Consider `O=C(NCc1ccc(Cl)cc1Cl)[C@@H]1CCC(=O)N1c1ccccc1`, for which the inhibition in data set [5] worked out at 50%. Further, the Stability result in data set [12] was “Unstable”.

Regarding `O=C(NCc1ccc(Cl)cc1Cl)[C@@H]1CCC(=O)N1c1cscn1`, the inhibition entry in data set [1] and in data set [3] was “Active” throughout. The inhibition result in data set [2] was “Tde”; in data set [5], 98%. This molecule also gave a pIC50 in data set [4] of 6.42. The same molecule showed a pKi in data set [4] of 7.11. Besides, the Activity entry in [6] is recorded as “Non-Toxic”. For the same molecule, the outcome in data set [7] was inactive. Also, the solubility entry in [8] is given as “Insoluble”. Moreover, the microsomal CLint in [9] came to 379 µL/min/mg. Moreover, the half-life in [10] was found to be 4.8 min. For the same molecule, the metabolised at 40 min in data set [11] came out at 98%. Further, in [12], the Stability entry was “Unstable”.

`O=C(NCc1ccc(Cl)cc1Cl)[C@@H]1CCC(=O)N1c1cccs1`: the inhibition result in data set [1], in data set [3] and in [13] was “Active” in each case. Further, the inhibition result in data set [2] is “Tde”; in data set [5], 98%. This molecule gave a pIC50 in data set [4] of 6.14. Besides, in [4], the pKi is 6.83. Further, in [6], the Activity entry is reported as “Non-Toxic”. The result in [7] was inactive. In addition, the solubility entry in data set [8] is on record as “Insoluble”. Moreover, the microsomal CLint in data set [9] was 1070 µL/min/mg. For the same molecule, the half-life in data set [10] was 1.5 min. Moreover, the metabolised at 40 min in data set [11] worked out at 100%. Also, the Stability entry in data set [12] is given as “Unstable”.
